From PubChem
A selection: hits, their analogues and other compounds. The true share with any hit is near 2.3%.
TRPC6 activator: activators of mouse TRPC6 channel; AID 2550; B-score at 10 µM; 310,000 compounds, 0.13% hits; Q61143; HEK293-TRPC6 membrane potential dye fluorescence; stronger effect = higher value;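 active means B-score of the integrated fluorescence ratio above library mean plus 3 SD, and starting fluorescence ratio within library mean plus 5 SD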;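 further: higher score means more depolarization so channel activation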
TRPC6 inh: blocks the mouse TRPC6 cation channel; HEK293-TRPC6, membrane potential dye, ACh-evoked depolarization; stronger effect = lower value; B-score at 10 µM; 310,000 compounds, 1.1% hits; AID 2553;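 active means B-score under library mean minus 3 SD, initial fluorescence not abnormally high, positive integrated signal ratio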;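 further: B-score derived from integrated fluorescence ratio over the kinetic read; more negative B-score means stronger inhibition of depolarization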
TRPC4 PAM: allosterically enhances the mouse TRPC4 cation channel. 310,000 compounds, 0.42% hits. HEK293 TRPC4beta/mu-opioid, DAMGO EC20, Fluo-4 Ca2+ flux; stronger effect = higher value. AID 2227. B-score at 10 µM;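 active means B-score of calcium response area above 5 SD of library B-scores, with initial fluorescence ratio within 5 SD of library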;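 further: B-score of integrated fluorescence ratio over time as area under calcium response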
TRPC4 act: opens the mouse TRPC4 cation channel; Q9QUQ5; HEK293 TRPC4beta/mu-opioid, Fluo4 calcium fluorescence; stronger effect = higher value; B-score at 10 µM; 310,000 compounds, 0.49% hits; AID 2237;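 active means B-score above 5 SD of library B-scores, and initial fluorescence ratio not above library mean plus 5 SD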;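 further: positive B-score marks a calcium rise read as TRPC4 activation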
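Assay system: HEK293 stable line with TRPC4beta plus mu-opioid receptor. Times: dye 45 min RT, read 110 s. Measured by: kinetic Fluo4 calcium fluorescence. Measure: B score of integrated ratio. Controls: assay buffer as low control, maximal DAMGO as high control.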
TRPC4 inh: inhibitors of mouse TRPC4 channel; 300,000 compounds, 0.39% hits; HEK293 TRPC4beta/mu-opioid, DAMGO-evoked Fluo4 calcium flux; stronger effect = lower value; Q9QUQ5; B-score at 10 µM;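 active means B-score over 3 SD under the library average, no early fluorescence shift, positive overall ratio signal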
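material = TRPC4beta/mu-opioid receptor HEK293 cell line | probe or stimulus = sequential submaximal and maximal DAMGO stimulation | compound dosing = one concentration per compound | measured by = Fluo4 Ca2+ flux fluorescence | evaluation = integrated fluorescence ratio relative to baseline, converted to per-well B score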
TRPC4 spec 2: second check of whether TRPC6 inhibitors also affect mouse TRPC4; HEK293 TRPC4/MOR, membrane potential dye fluorescence; channel activated by saturating DAMGO dose; inhibition, % at 10 µM; 920 compounds, 42% hits; shares compounds with TRPC6 inh;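 active means compounds whose fluorescence signal differed from control wells by over 3 SD, either direction, in both duplicate plates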
TRPC4 spec: mouse TRPC4 off-target activity of TRPC6 inhibitors | 920 compounds, 61% hits | shares compounds with TRPC6 inh | HEK293 TRPC4/mu-opioid, membrane potential fluorescence | activity change, negative = inhibition, % at 10 µM;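 active means rise or fall in signal beyond 3 SD of buffer-only wells in both replicate plates, either sign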;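 further: integrated kinetic ratio of fluorescence range over baseline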
HEK293 MPD ctr 2-1: parental HEK293 nonspecific activity of TRPC6 inhibitors, second screen; shares compounds with TRPC6 inh; parental HEK293 membrane potential dye fluorescence; maximal acetylcholine challenge after compound addition; signal change vs control, % at 10 µM; 920 compounds, 31% hits;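 active means membrane potential signal moving either way by over 3 SD of the maximum-effect control, in both duplicate plates, meaning non-specific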
HEK293 MPD ctr-1: checks TRPC6 inhibitor effects in parental HEK293 cells; shares compounds with TRPC6 inh; parental HEK293 membrane potential dye fluorescence; membrane potential signal change, % at 10 µM; 920 compounds, 60% hits;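 active means membrane potential signal shifting up or down by more than 3 SD of buffer-only wells, on both duplicate plates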
HEK293 MPD ctr-2: counter-screen for TRPC6 modulators: effect in parental HEK293 cells. membrane potential signal change, % at 10 µM. 2,400 compounds, 51% hits. AID 488924. shares compounds with TRPC6 inh. membrane potential dye fluorescence;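 active means membrane potential signal moves up or down beyond 5 SD from buffer-only wells, on both duplicate plates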
HEK293 MPD ctr 2-2: second counter-screen for TRPC6 modulators: effect in parental HEK293 cells. shares compounds with TRPC6 inh. membrane potential dye fluorescence; after compound, maximal acetylcholine stimulation. inhibition, % at 10 µM. 2,400 compounds, 14% hits. AID 488926;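 active means membrane potential signal drops by more than 5 SD from the mean control signal, in both duplicate plates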;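 further: plate controls were acetylcholine ECmax control wells for no effect and buffer only wells for full effect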
TRPC4 ctr mod: tests whether TRPC6 modulators also affect mouse TRPC4. shares compounds with TRPC6 inh. percent change from control (negative = decrease, positive = increase), % at 10 µM. 2,400 compounds, 69% hits. HEK293 TRPC4/mu-opioid, membrane potential fluorescence;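 active means membrane potential signal moved up or down beyond 5 SD of buffer control wells, in both duplicate plates, actives on both sides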;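 further: plate controls were assay buffer wells for no effect and DAMGO maximal-effect wells for full effect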
TRPC4/MOR inh 2: second selectivity test of TRPC6 modulators against mouse TRPC4; shares compounds with TRPC6 inh; HEK293 TRPC4/mu-opioid, membrane potential dye fluorescence; stimulated with maximal-effect DAMGO; inhibition, % at 10 µM; 2,400 compounds, 55% hits; AID 488928;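 active means drop in membrane potential signal beyond 5 SD of the control wells in both duplicate plates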;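 further: TRPC4 counter screen for TRPC6 hits run under conditions tuned for TRPC6 not TRPC4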
TRPC6 block conf: mouse TRPC6 inhibitor confirmation; 3,300 compounds, 43% hits; inhibition, % at 10 µM; shares compounds with TRPC6 inh; HEK293-TRPC6, membrane potential dye, ACh-evoked depolarization;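 active means fluorescence ratio falls more than 5 SD below the full-stimulation control mean, in both duplicate runs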;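 further: integrated fluorescence ratio of peak minus minimum over baseline after agonist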
TRPC6 act confirm: confirmation of mouse TRPC6 activators; shares compounds with TRPC6 inh; 2,800 compounds, 11% hits; HEK293-TRPC6 membrane potential dye fluorescence, FDSS; activation, % at 10 µM;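 active means ratio signal rise beyond 5 SD above unstimulated control wells' mean, seen in both duplicate runs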;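 further: plate controls were buffer EC0 wells for no effect and acetylcholine ECmax response for full effect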
Active calls of the source: *; i = inactive; nt = no result shown.

SMILES	TRPC6 activator	TRPC6 inh	TRPC4 PAM	TRPC4 act	TRPC4 inh	TRPC6 block conf	TRPC6 act confirm	others
Cc1ccc(C)c(NC2CCCCC2NS(=O)(=O)c2ccccc2)c1 (stereo not given)	i	i	i	i	i	nt	nt
Nc1ccccc1Nc1nc2ccccc2[nH]1	i	-5.5*	i	i	i	i	nt	HEK293 MPD ctr-2=340%*;HEK293 MPD ctr 2-2=i;TRPC4 ctr mod=88%*;TRPC4/MOR inh 2=i
Cc1onc(-c2ccccc2)c1C(=O)NC(=S)NNC(=O)c1ccncc1	i	i	i	i	i	nt	nt
CCCCS(=O)(=O)Nc1ccc(N2CCOCC2)c(S(=O)(=O)N2CCOCC2)c1	i	i	i	i	i	nt	nt
CCN1C(=O)[C@H]2[C@@H](c3ccc(C)cc3)N3C(=O)N(c4ccc(OC)cc4)C(=O)[C@@]3(CC)[C@H]2C1=O	i	i	i	i	i	nt	nt
CN(C)C=Nc1c(Br)cc(Br)c2nonc12	25*	i	i	i	i	i	190%*	HEK293 MPD ctr-2=984%*;HEK293 MPD ctr 2-2=i;TRPC4 ctr mod=136%*;TRPC4/MOR inh 2=i
Oc1cccc(/C=N/N(Cc2ccccc2)c2ccccc2)c1	i	i	i	i	i	nt	nt
CC(C)c1nc(SCC(=O)Nc2ccc(N(C)C)cc2)c2ccccc2n1	i	i	i	i	i	nt	nt
Oc1ccccc1N=Nc1ccccc1O	i	i	i	i	i	nt	nt
Cn1c(/C=N/c2nc3ccccc3[nH]2)nc2ccccc21	i	i	i	i	i	nt	nt
CCN(C1CCCCC1)S(=O)(=O)c1ccc(S(=O)(=O)N2CCN(CCC#N)CC2)cc1	i	-5.5*	i	i	i	38%*	i	HEK293 MPD ctr-2=i;HEK293 MPD ctr 2-2=i;TRPC4 ctr mod=10%*;TRPC4/MOR inh 2=i
COc1cc(C(=O)NNC(=S)NC(=O)c2ccccc2C)cc(OC)c1OC	i	i	i	i	i	nt	nt
COc1cccc(OC)c1/C=C/C(=O)NC1CCCCC1	i	i	i	i	i	nt	nt
CC(C)CC[n+]1ccccc1/C=C/c1ccc(N(C)C)cc1	i	-5.8*	i	66*	i	68%*	nt	HEK293 MPD ctr-2=719%*;HEK293 MPD ctr 2-2=113%*;TRPC4 ctr mod=115%*;TRPC4/MOR inh 2=i
